Measurements from different studies.
Lines come from different studies, so protocols differ. In brackets after ≈: the same amount, converted by molar mass.
Organism: Mycobacterium tuberculosis
Observed: microbial growth

| Structure (SMILES) | technique | strain | time | quantity | value |
| --- | --- | --- | --- | --- | --- |
| c1ccc(-c2cc(NCCC34CC5CC(CC(C5)C3)C4)n3ncnc3n2)nc1 |  | H37RV |  | MIC | 12 µM |
| NC(=O)c1cncc(Cn2c(=S)[nH]c3ccc(Cl)cc3c2=O)c1 |  | H37RV |  | MIC90 | 63 µM (≈ 21.8 µg/mL) |
| Nc1c(C(=O)N2CCOCC2)sc2nc(-c3ccccc3)ccc12 |  | H37RV |  | IC50 | 46 µM |
| Clc1ccc(CCNc2cc(-c3ccco3)nc3nncn23)cc1 |  | H37RV |  | MIC | 4.8 µM |
| CCc1cc(=O)c2c(OCC(O)CN3CCCCC3)c3ccoc3c(OC)c2o1 (stereo not shown) | resazurin |  | 21 days | MIC | 32 µg/mL |
| CCCCCCC#Cc1cncc(-c2nnc(SCc3ccc(Cl)cc3)n2CCCN)c1 | resazurin | ERDMAN |  | IC50 | 29 µM |
| CN(C)C(=O)OCc1cc2[nH]c(=S)n(Cc3cncnc3)c(=O)c2cc1Cl |  | H37RV |  | MIC90 | > 100 µM |
| NNC(=O)c1ccncc1 | resazurin |  | 21 days | MIC | 0.5 µg/mL |
| COc1ccc(-c2cc(C(F)(F)F)c3c(N)c(C(=O)Nc4ccc(C)cc4C)sc3n2)cc1 |  | H37RV |  | IC50 | > 100 µM |
| O=[N+]([O-])c1cn2c(n1)OC[C@@H](OCc1ccc(OC(F)(F)F)cc1)C2 |  | H37RV |  | MIC | 0.125 µg/mL |
| NCC[C@H](O)C(=O)N[C@@H]1C[C@H](N)[C@@H](O[C@H]2O[C@H](CN)[C@@H](O)[C@H](O)[C@H]2O)[C@H](O)[C@H]1O[C@H]1O[C@H](CO)[C@@H](O)[C@H](N)[C@H]1O |  | H37RV |  | MIC50 | 1.2 µg/mL (≈ 2.05 µM) |
| Clc1cccc(CCOc2cc(-c3ccccn3)nc3ncnn23)c1 |  | H37RV |  | MIC | > 100 µM |
| NNC(=O)c1ccncc1 |  |  |  | MIC50 | 0.1 µg/mL (≈ 0.729 µM) |
| CC(=O)c1ccc(OCCc2cccc(F)c2)c(C(N)=O)c1 |  |  |  | IC50 | 1.3 µM |
| Cc1ccc(Cn2c(=S)[nH]c3ccc(Cl)cc3c2=O)cn1 |  | H37RV |  | MIC90 | > 25 µM |
| FC(F)(F)c1ccc(CCNc2cc(-c3cccs3)nc3nncn23)cc1 |  | H37RV |  | IC90 | 0.31 µM |
| COc1ccc(-c2cc(C(F)(F)F)c3c(N)c(C(=O)Nc4cc(C)ccc4C)sc3n2)cc1 |  | H37RV |  | IC50 | > 100 µM |
| CC(c1cccnc1)n1c(=S)[nH]c2cc(CO)c(Cl)cc2c1=O (stereo not shown) |  | H37RV |  | MIC90 | > 100 µM |
| CC[C@@H](CO)NCCN[C@@H](CC)CO | resazurin |  | 21 days | MIC | 0.5 µg/mL |
| COc1ccc(CCNc2cc(-c3ccccn3)nc3nncn23)cc1 |  | H37RV |  | MIC | 0.39 µM |
| CCCCCCC#Cc1cncc(-c2nnc(SC[C@H]3O[C@@H](n4ccc(=O)[nH]c4=O)[C@H](O)[C@@H]3O)n2CCO)c1 | resazurin | ERDMAN |  | IC50 | 196 µM |
| Nc1c(C(=O)Nc2ccccc2C(F)(F)F)sc2nc(-c3ccccc3)cc(C(F)(F)F)c12 |  | H37RV |  | IC50 | > 100 µM |

| Structure (SMILES) | technique | strain | time | quantity | value |
| --- | --- | --- | --- | --- | --- |
| CCCCCCC#Cc1cncc(-c2nnc(SCc3cc([N+](=O)[O-])cc([N+](=O)[O-])c3)n2CCO)c1 | resazurin | ERDMAN |  | IC50 | 1.4 µM |
| Nc1c(C(=O)Nc2cccnc2)sc2nc(-c3ccccc3)cc(C(F)(F)F)c12 |  | H37RV |  | IC50 | > 100 µM |
| O=c1c2cc(C(F)(F)F)ncc2[nH]c(=S)n1Cc1cccnc1 |  | H37RV |  | MIC90 | 45.5 µM (≈ 15.4 µg/mL) |
| COc1ccc(-c2cc(C(F)(F)F)c3c(N)c(C(=O)N4CCCC4)sc3n2)cc1 |  | H37RV |  | IC50 | > 50 µM |
| COC(=O)c1cc2[nH]c(=S)n(Cc3cccnc3)c(=O)c2cc1Cl |  | H37RV |  | MIC90 | > 100 µM |
| O=C(c1cc2ccc(-c3ccccc3)nc2s1)N1CCCC1 |  | H37RV | 5 days | IC90 | > 100 µM |
| CO[C@H]1/C=C/O[C@@]2(C)Oc3c(C)c(O)c4c(O)c(c(/C=N/N5CCN(C)CC5)c(O)c4c3C2=O)NC(=O)/C(C)=C\C=C\[C@H](C)[C@H](O)[C@@H](C)[C@@H](O)[C@@H](C)[C@H](OC(C)=O)[C@@H]1C |  | H37RA |  | MIC90 | 0.01 µM (≈ 0.00823 µg/mL) |
| NC(=O)c1cc(Br)ccc1OCCc1cccc(F)c1 |  |  |  | IC50 | 2 µM |
| CCCCCCC#Cc1cncc(-c2nnc(SC[C@H]3O[C@@H](n4ccc(=O)[nH]c4=O)[C@H](O)[C@@H]3O)n2CCCN)c1 | resazurin | ERDMAN |  | IC50 | > 200 µM |
| CO[C@H]1/C=C/O[C@@]2(C)Oc3c(C)c(O)c4c(O)c(c(/C=N/N5CCN(C)CC5)c(O)c4c3C2=O)NC(=O)/C(C)=C\C=C\[C@H](C)[C@H](O)[C@@H](C)[C@@H](O)[C@@H](C)[C@H](OC(C)=O)[C@@H]1C |  | H37RV |  | MIC50 | 0.06 µg/mL (≈ 0.0729 µM) |
| O=c1c2cc(Cl)ccc2[nH]c(=S)n1Cc1ccc(-n2cccn2)nc1 |  | H37RV |  | MIC90 | > 100 µM |
| Cc1ccc(-c2cc(NCCc3ccc(F)cc3)n3cnnc3n2)o1 |  | H37RV |  | MIC | 19 µM |
| CCCCCCC#Cc1cncc(-c2nnc(SCCCn3ccc(=O)[nH]c3=O)n2C)c1 | resazurin | ERDMAN |  | IC50 | 25 µM |
| CCc1cc(=O)c2c(OCC3CO3)c3ccoc3c(OC)c2o1 (stereo not shown) | resazurin | H37RV | 21 days | MIC | 128 µg/mL |
| CNC(=O)c1cc(C(F)F)ccc1OCCc1cccc(F)c1 |  |  |  | IC50 | 0.73 µM |
| Cc1ccc(CCNc2cc(-c3nccs3)nc3nncn23)cc1 |  | H37RV | 5 days | MIC | 32 µM |
| CCCCCCC#Cc1cncc(-c2nnc(SC[C@H]3O[C@@H](n4ccc(=O)[nH]c4=O)[C@H](O)[C@@H]3O)n2C)c1 | resazurin | ERDMAN |  | IC50 | 98 µM |
| Nc1c(C(=O)NCc2ccc(F)cc2)sc2ncccc12 |  | H37RV |  | IC50 | > 100 µM |
| N#Cc1cc2c(=O)n(Cc3cccnc3)c(=S)[nH]c2cn1 |  | H37RV |  | MIC90 | 85.8 µM (≈ 25.3 µg/mL) |
| CCCCCCC#Cc1cncc(-c2nnc(SCc3cc([N+](=O)[O-])cc([N+](=O)[O-])c3)n2CCCN)c1 | resazurin | ERDMAN |  | IC50 | 3.2 µM |
| Cc1nnc2nc(-c3ccccn3)cc(NCCc3ccc(Cl)cc3)n12 |  | H37RV |  | MIC | 24 µM |
